From ChEMBL document CHEMBL1156412, “Absolute stereostructures of three new sesquiterpenes from the fruit of Alpinia oxyphylla with inhibitory effects on nitric oxide production and degranulation in RBL-2H3 cells” (J Nat Prod, 2002) come the findings set out here.

The test system of series [1] is RBL-2H3. Nature of the series: Inhibition of rat RBL2H3 cell degranulation assessed as inhibition of beta-hexosamidase release at 30 uM after 10 mins by microplate reader assay relative to control. It is filed as functional. To be noted: RBL-2H3, 10 min. The method, boiled down: (§1)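 RBL-2H3 cells, 2 × 10^5/well, sensitized overnight with 0.45 µg/mL anti-DNP IgE. Cells washed, then held in Siraganian buffer (pH 7.2, glucose, CaCl2, 0.1% BSA). Sample (0.1% DMSO final) added for 10 min, then DNP-BSA (10 µg/mL final) for 10 min at 37 °C. Supernatant β-hexosaminidase assayed on 1 mM p-nitrophenyl-N-acetyl-β-D-glucosaminide, pH 4.5, 1 h, 405 nm. Inhibition corrected for blank and spontaneous release; N=4.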

The subject of series [2] is Macrophage. Description: Inhibition of LPS-induced NO production in ddY mouse macrophages assessed as […] accumulation after 20 hrs by Griess reagent method. The series is classed as functional, cell-based. In outline: (§2)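 Adherent peritoneal macrophages from male ddY mice, 5 × 10^5 cells/well, in RPMI 1640 with 5% FCS. Cultured 20 h with 10 µg/mL LPS and compound (3-100 µM, 0.5% DMSO final). Nitrite in the medium measured with Griess reagent. Inhibition % = (A−B)/(A−C)×100 against LPS-only and unstimulated wells. N=4; IC50 determined graphically.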
A general note: Griess reagent forms a coloured azo dye with nitrite.

Series [3] concerns RBL-2H3. Description: Inhibition of rat RBL2H3 cell degranulation assessed as inhibition of beta-hexosamidase release at 10 uM after 10 mins by microplate reader assay relative to control. The series is classed as functional. The settings on record: RBL-2H3, 10 min. The method, boiled down:
as §1

A short description of series [4]: Cytotoxicity against ddY mouse macrophages after 20 hrs by MTT assay. The settings on record: macrophage. It is filed as cell-based. In outline:
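Peritoneal exudate macrophages from male ddY mice (adherent after 1 h preculture, >95% macrophages) in RPMI 1640 with 5% FCS. Exposed to 10 µg/mL LPS plus test compound, 0.5% DMSO final, for 20 h. MTT then added for 4 h. Formazan dissolved in 2-propanol/0.04 M HCl and read at 570 nm (reference 655 nm).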
For orientation: Formazan colour is commonly taken as a measure of viable cells.

Series [5] concerns Macrophage. Description: Inhibition of LPS-induced NO production in ddY mouse macrophages assessed as […] accumulation at 10 uM after 20 hrs by Griess reagent method relative to control. It is filed as functional. The method, boiled down:
as §2

Series [6] has as its system Macrophage. Description: Inhibition of LPS-induced NO production in ddY mouse macrophages assessed as nitrite accumulation at 3 uM after 20 hrs by Griess reagent method relative to control.
Series [7] concerns RBL-2H3. Description: Inhibition of rat RBL2H3 cell degranulation assessed as inhibition of beta-hexosamidase release after 10 mins by microplate reader assay. It is filed as functional, cell-based. To be noted: RBL-2H3, 10 min. In outline:
as §1

Series [8] deals with Macrophage. Nature of the series: Inhibition of LPS-induced NO production in ddY mouse macrophages assessed as […] accumulation at 30 uM after 20 hrs by Griess reagent method relative to control. The series is classed as functional. The method, boiled down:
as §2

The test system of series [9] is RBL-2H3. Description: Inhibition of rat RBL2H3 cell degranulation assessed as inhibition of beta-hexosamidase release at 100 uM after 10 mins by microplate reader assay relative to control. It is filed as functional. The settings on record: RBL-2H3, 10 min. In outline:
as §1

Series [10] relates to Macrophage. Description: Inhibition of LPS-induced NO production in ddY mouse macrophages assessed as […] accumulation at 100 uM after 20 hrs by Griess reagent method relative to control. The series is classed as functional. In outline: as §2

The term inhibition denotes the drop in the measured response relative to a control, in per cent. For orientation: IC50 means the point on the concentration scale where inhibition reaches its midpoint. For the compound `COc1cc(O)c2c(=O)cc(-c3ccccc3)oc2c1` [TECHTOCHRYSIN], the inhibition at 30 µM stood at 40.8% with RBL-2H3 [1] and 60.6% with Macrophage [8]. Moreover, the IC50 in the series on Macrophage [2] came out at 23 µM; with RBL-2H3 [7] it was 49 µM. Also, the inhibition at 10 µM in the series on RBL-2H3 [3] stood at 11.9%; with Macrophage [5] it was 19.2%. The Activity entry in series [4] is “Toxic”. The inhibition at 3 µM in the series with Macrophage [6] is -0.1%. The inhibition at 100 µM in the series with RBL-2H3 [9] is 75.1%; in the series on Macrophage [10] it was 87.6%.

Consider `O=c1cc(-c2ccc(O)c(O)c2)oc2cc(O)cc(O)c12` [LUTEOLIN], for which the IC50 with RBL-2H3 [7] worked out at 82 µM.

Turning to `C=C(C)[C@@H]1CC[C@@]2(C)CC[C@@H](O)C(=C)C2C1` (some centres not stated) [ISOCYPEROL], the inhibition at 30 µM in the series on RBL-2H3 [1] is -11.9%; in the series on Macrophage [8], 64.4%. The IC50 in the series with Macrophage [2] was 21 µM. The inhibition at 10 µM in the series with RBL-2H3 [3] is -5.3%; in the series with Macrophage [5] it was 23.9%. Moreover, in the series on Macrophage [6], the inhibition at 3 µM was determined as 10.3%. The inhibition at 100 µM with RBL-2H3 [9] was -28.9%; with Macrophage [10], 96.8%.

In the case of `C=C(C)[C@H]1C=C2[C@](C)(CCC[C@@]2(C)O)CC1` [OXYPHYLLOL A], the figures for the inhibition at 30 µM in the series with RBL-2H3 [1] and with Macrophage [8] were -15.1% and 40.4%, respectively. Besides, the IC50 with Macrophage [2] is 42 µM. Besides, the figures for the inhibition at 10 µM in the series on RBL-2H3 [3] and in the series on Macrophage [5] were -8.3% and 19.3%, respectively. In the series with Macrophage [6], the inhibition at 3 µM was 12.5%. Besides, the inhibition at 100 µM is -24% with RBL-2H3 [9] and 74.2% in the series on Macrophage [10].

Turning to `CNC(=N)NCCC[C@H](N)C(=O)O` [TILARGININE], the IC50 in the series on Macrophage [2] amounted to 28 µM. For the same compound, in the series on Macrophage [5], the inhibition at 10 µM came out at 17.7%. The inhibition at 3 µM in the series with Macrophage [6] stood at 2%. For the same compound, in the series on Macrophage [8], the inhibition at 30 µM came to 52.3%. Also, the inhibition at 100 µM with Macrophage [10] worked out at 79.2%.

As for `C=C(C)[C@@H]1CC[C@@]2(O)[C@@H](O)CC[C@@H](C)[C@]2(C)C1` [OXYPHYLLOL C], the inhibition at 30 µM in the series on RBL-2H3 [1] is 2.4%. The inhibition at 10 µM in the series on RBL-2H3 [3] was -1.1%. Besides, the inhibition at 100 µM in the series on RBL-2H3 [9] is 8.2%.

`C=C(C)[C@@H]1CC[C@@]2(C)CCC[C@@](C)(O)[C@@H]2C1`: the inhibition at 30 µM was found to be 4.4% with RBL-2H3 [1] and 42.2% with Macrophage [8]. In the series on Macrophage [2], the IC50 was determined as 39 µM. Further, the inhibition at 10 µM was determined as 2.9% in the series on RBL-2H3 [3] and 19.2% in the series on Macrophage [5]. The inhibition at 3 µM in the series with Macrophage [6] stood at 2.5%. For the same compound, the results for the inhibition at 100 µM in the series with RBL-2H3 [9] and in the series with Macrophage [10] were 11.9% and 73.3%, respectively.

In the case of `CC(C)[C@@H]1CCC(=O)C2=C1[C@H](O)[C@](C)(O)CC2` [OXYPHYLLENODIOL A], the inhibition at 30 µM in the series on RBL-2H3 [1] was found to be 0.4%; in the series with Macrophage [8] it was 52.5%. In the series on Macrophage [2], the IC50 stood at 28 µM. In addition, the inhibition at 10 µM in the series with RBL-2H3 [3] was determined as 1.1%; in the series with Macrophage [5] it was 16.9%. Further, the inhibition at 3 µM in the series with Macrophage [6] stood at 11.8%. In addition, the values for the inhibition at 100 µM in the series with RBL-2H3 [9] and with Macrophage [10] were 1.7% and 102%, respectively.

As to `C=C1CC[C@H]2C(C)(C)CCC[C@]2(C)[C@H]1C/C=C(/C=O)CC=O`, the inhibition at 30 µM in the series on RBL-2H3 [1] stood at 13.1%; with Macrophage [8] it was 68.1%. In the series on Macrophage [2], the IC50 is 22 µM. The inhibition at 10 µM was -0.9% with RBL-2H3 [3] and 9.3% in the series on Macrophage [5]. Also, the Activity entry in series [4] is recorded as “Toxic”. Further, the inhibition at 3 µM in the series on Macrophage [6] is -4.7%. Besides, the inhibition at 100 µM in the series on RBL-2H3 [9] was 42%; in the series with Macrophage [10], 95.6%.

Take `C=C(C)[C@@H]1CC=C2[C@@H](O)CC[C@@H](C)[C@]2(C)C1`: the inhibition at 30 µM in the series with RBL-2H3 [1] is -9.2%; in the series with Macrophage [8], 31%. In the series on Macrophage [2], the IC50 is 48 µM. Further, the inhibition at 10 µM in the series on RBL-2H3 [3] was -5%; in the series with Macrophage [5], 1.8%. The inhibition at 3 µM with Macrophage [6] worked out at 5.8%. The inhibition at 100 µM in the series on RBL-2H3 [9] was -8%; in the series with Macrophage [10] it was 65.3%.

With `C=C(C)[C@@H]1CCC2=CC(=O)C[C@@H](C)[C@]2(C)C1` [NOOTKATONE], the inhibition at 30 µM with RBL-2H3 [1] is 8.2%; in the series with Macrophage [8] it was 44.8%. The IC50 in the series on Macrophage [2] worked out at 34 µM. In addition, the values for the inhibition at 10 µM in the series with RBL-2H3 [3] and with Macrophage [5] were 2% and 10.7%, respectively. In addition, in the series on Macrophage [6], the inhibition at 3 µM is -6.2%. Besides, the inhibition at 100 µM with RBL-2H3 [9] is 25.8%; with Macrophage [10], 86.9%.

As for `COc1cc(/C=C/C(=O)CC(=O)/C=C/c2ccc(O)c(OC)c2)ccc1O` [CURCUMIN], the inhibition at 30 µM with RBL-2H3 [1] worked out at 14.2%. For the same compound, the IC50 with RBL-2H3 [7] was 3 µM. Besides, the inhibition at 100 µM with RBL-2H3 [9] came to 62.6%.

For `C[C@@]12CCC(=O)C=C1[C@](C)(O)[C@H](O)CC2` [OXYPHYLLENONE B], the inhibition at 30 µM is -1.3% in the series on RBL-2H3 [1] and 19.2% with Macrophage [8]. Also, the IC50 in the series with Macrophage [2] is above 100 µM. Further, the inhibition at 10 µM is -0.8% in the series on RBL-2H3 [3] and 0.4% in the series with Macrophage [5]. Besides, in the series with Macrophage [6], the inhibition at 3 µM was -8.1%. For the same compound, the inhibition at 100 µM with RBL-2H3 [9] is -1.8%; with Macrophage [10], 41.2%.

As to `C[C@@]12CCC(=O)C=C1[C@@](C)(O)[C@H](O)CC2` [OXYPHYLLENONE A], the inhibition at 30 µM with RBL-2H3 [1] was -4.5%; with Macrophage [8], 43%. Also, in the series on Macrophage [2], the IC50 turned out to be 35 µM. Moreover, the inhibition at 10 µM was -3.3% with RBL-2H3 [3] and -2.9% in the series on Macrophage [5]. In the series on Macrophage [6], the inhibition at 3 µM is 1.6%. For the same compound, the inhibition at 100 µM with RBL-2H3 [9] was -4.7%; in the series on Macrophage [10] it was 85.7%.

Consider `COc1cc(O)c2c(=O)c(O)c(-c3ccccc3)oc2c1` [IZALPININ], for which the inhibition at 30 µM with RBL-2H3 [1] came out at 8.7%; with Macrophage [8], 13.4%. Besides, in the series on Macrophage [2], the IC50 was above 30 µM. Besides, the inhibition at 10 µM in the series with RBL-2H3 [3] was found to be 1.6%; in the series with Macrophage [5], 14.6%. In addition, the Activity result in series [4] was “Toxic”. In the series on Macrophage [6], the inhibition at 3 µM was 6.3%. In addition, the inhibition at 100 µM in the series on RBL-2H3 [9] was 27.5%; in the series on Macrophage [10], 41.5%.

Consider `CC(C)[C@H]1CCC(=O)C2=C1[C@H](O)[C@](C)(O)CC2` [OXYPHYLLENODIOL B], for which the inhibition at 30 µM in the series on RBL-2H3 [1] was -3.3%; in the series on Macrophage [8] it was 19.6%. Also, in the series with Macrophage [2], the IC50 is above 100 µM. In addition, the inhibition at 10 µM was -4.3% with RBL-2H3 [3] and -0.4% with Macrophage [5]. In the series with Macrophage [6], the inhibition at 3 µM is -4.2%. The inhibition at 100 µM with RBL-2H3 [9] was -3.1%; with Macrophage [10], 40.1%.
